From ChEMBL document CHEMBL4513216, “Probing the Open Global Health Chemical Diversity Library for Multistage-Active Starting Points for Next-Generation Antimalarials” (ACS Infect Dis, 2020)

Test: Toxicity liver stage against HepG2, at 10uM
Assay type: cell-based
Set-up: test concentration 10 uM, cell line HepG2-A16-CD81EGFP
Conditions: human, HepG2-A16-CD81EGFP cells; read-out: INHIBITION
In short: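 Uninfected HepG2-A16-CD81EGFP cells, 3 × 10^3 per well, 1536-well, plated on prespotted compound at 10 μM final, parasite-free screening media added to match infected plates; puromycin 10 μM positive, DMSO 0.5% negative; run in parallel with 48 h PbLuc assay at 37 °C, 5% CO2; viability by CellTiter-Glo luminescence, normalized to controls.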

Row | SMILES | cytotoxicity at 10 µM [%]
1 | COc1cccc(CNC(=O)CCNS(=O)(=O)c2ccc(C)cc2)c1 | -137
2 | O=C(NC[C@H]1OC[C@@H](NCc2ccccn2)[C@@H]1O)N1CCOCC1 | 0.15
3 | COC(=O)CC(c1ccc(O)c(Cl)c1)c1oc(C)cc(=O)c1O (configuration not stated) | -8.59
4 | O=C(c1cn(-c2cc(N3CCSCC3)ncn2)cn1)N1CCOCC1 | 14.9
5 | Cc1ccccc1N1CC2(CCN(S(=O)(=O)c3ccccc3)C2)CC1=O (configuration not stated) | 6.24
6 | O=C(c1n[nH]c2c1CCN(Cc1nccs1)C2)N1CCOCC1 | -144
7 | COCCn1cc2c(n1)C(CNS(C)(=O)=O)OCC2 (configuration not stated) | 0.763
8 | CCS(=O)(=O)N1CCC2(CC(=O)N(c3ccc4c(c3)OCO4)C2)C1 (configuration not stated) | 9.17
9 | Cc1noc([C@H]2C[C@H]3OCC[C@H]3N(S(C)(=O)=O)C2)n1 | -115
10 | COC[C@@]12CCO[C@@H]1CCN(C(=O)c1ccc(F)c(F)c1)C2 | -2.59
11 | CC1CCc2nc(O)c(C(=O)NCc3ccncc3)cc2C1 (configuration not stated) | -1.37
12 | O=C(Cn1ccc2ccc(Br)cc21)NCc1ccc(C(=O)O)cc1 | 6.46
13 | CCOCC1CN(Cc2ccoc2)Cc2ncn(CC3CC3)c21 (configuration not stated) | -14.5
14 | COCC(=O)N1Cc2cn(C)nc2C(COc2cccnc2)C1 (configuration not stated) | -11
15 | CCOc1cc(C(=O)n2cccn2)cc(OCC)c1OCC | 2.83
16 | CCCN(c1ccccc1C(=O)O)S(=O)(=O)c1cccc2cccnc12 | -3.89
17 | Cn1cc(CN2CCc3nc4sccc4c(=O)n3CC2)cn1 | -2.19
18 | CCOc1ccc(N(CCC#N)C(=O)c2ccc(OC)nc2)cc1 | 2.52
19 | Cc1ccc(C)c(SCC(=O)Nc2cccc(C(=O)N(C)C)n2)c1 | -9.9
20 | Cc1cc(F)cc(NC(=O)N(C)CC(C)(CO)CO)c1 | -1.44
21 | Cc1c(C(=O)N2CCC2(C)C)nnn1-c1cccc2cnccc12 | -2.15

Row | SMILES | cytotoxicity at 10 µM [%]
22 | CN(Cc1ccc(F)c(F)c1)Cc1cc2c(cc1Br)OCCO2 | -140
23 | c1cc(CCn2ccc(NC3CCSCC3)n2)ccn1 | 5.55
24 | COC(=O)CCCN(C)C(c1cccnc1)c1ccc(F)cc1F (configuration not stated) | -0.665
25 | Cc1ccc(CC(NC(=O)CCS(C)(=O)=O)c2ccccn2)cc1 (configuration not stated) | -11
26 | CC(Nc1ccc(Br)cc1)c1nc(C2CC2)no1 (configuration not stated) | 6.27
27 | Cc1nnc(CN(Cc2cccc3c2OCO3)CC2CCCO2)n1C (configuration not stated) | 3.93
28 | O=C(CN1CC(n2cccn2)C1)NCC1(c2ccccc2)CCC1 | -3.14
29 | CN(C)c1ncccc1CNC(=O)N1CCN(C)c2ccccc2C1 | 4.72
30 | COc1c(CNCc2ccc(N3CCOCC3)nc2)c(C)nn1C | 9.5
31 | CCc1nnc(SC2CCCN(c3cnn(C)c3)C2=O)n1C (configuration not stated) | 2.68
32 | O=C(Cn1cc(I)cn1)N1CCOCC1 | -10.2
33 | Cc1cn(CC(=O)NCC(=O)NC2CC2)c2ccccc12 | -0.966
34 | O=C(CSc1ccc2c(c1)OCCO2)NS(=O)(=O)c1ccccc1Cl | -4.46
35 | CCCN(C)c1ccc(C(=O)Nc2c(C)nn(C(C)C)c2C)cc1 | -2.84
36 | CN(CCN1CCOCC1)C(=O)CCCOCCc1ccccc1 | -1.28
37 | CC1CN(C)c2ccccc2CN1C(=O)c1ccncc1F (configuration not stated) | -16.9
38 | CN(CCNC(=O)N1CCCC1)C(=O)OC(C)(C)C | 3.97
39 | COC1CCN(C(=O)c2ccccc2NCc2cccnc2)CC1 | -7.22
40 | CC(C)C(c1cccnc1)N(C)C(=O)Cc1ccc(O)cc1 (configuration not stated) | -1.03
41 | CCOc1ccc(C#N)cc1NC(=O)N1CCC(n2cncn2)CC1 | 20.3
42 | CCOCCCNC(=O)NC(C)c1ccc(-n2cncn2)cc1 (configuration not stated) | 3.31

Row | SMILES | cytotoxicity at 10 µM [%]
43 | Cn1ncc2cnn(CC(O)COCc3ccccc3Cl)c2c1=O (configuration not stated) | 3.8
44 | O=C(CCCc1ccccn1)N1CCOc2ccc(F)cc21 | 9.81
45 | CC1CN(Cc2ccccc2)CCCN1CCCS(C)(=O)=O (configuration not stated) | 5.27
46 | CCOC(=O)C(C)Nc1ccc(CCN2CCOCC2)cc1 (configuration not stated) | -2.2
47 | CNC(=O)C(C)CN(C)C(=O)Nc1cc(-n2cccc2)ccc1F (configuration not stated) | -5.28
48 | CC1CCN(CCNC(=O)C2CCN(S(N)(=O)=O)CC2)CC1 | 17.9
49 | COCCC(=O)Nc1ccnc(Oc2ccccc2)c1 | 7.85
50 | Cc1nccn1-c1cc(CNC(=O)C(C)(C)C)ccn1 | -11.9
51 | COCCN1CCc2ncnc(NC3CC3)c2CC1 | 5.62
52 | COCC(=O)N1Cc2nccn2CC(CN(C)Cc2cccnc2)C1 (configuration not stated) | -76.2
53 | C[C@H](NS(C)(=O)=O)C(=O)NCc1cc(-c2ccco2)n(CC(F)(F)F)n1 | -13
54 | Cc1nc(C)c(CC(=O)N2CCCN(CC3CC3)C(C(C)C)C2)c(=O)[nH]1 (configuration not stated) | -153
55 | O=S(=O)(NCC1COc2ccccc2C1)N1CCCC1 (configuration not stated) | -7.74
56 | Cc1nnc(CCNC(=O)Nc2ccc(S(C)(=O)=O)cc2)[nH]1 | 7.91
57 | Cc1cc(C)c(Cn2cncn2)cc1CN1CCC(CN)C1 (configuration not stated) | -11.3
58 | COCc1cc(N(C)Cc2cc(C(C)(C)C)n[nH]2)ncn1 | -1.15
59 | CCCC1COCCN1Cc1ccc(NC(C)=O)cc1 (configuration not stated) | -145
60 | CC(=O)c1cccc(-c2c[nH]c(C)n2)c1 | -0.916
61 | CCOC(=O)N1CCC(Nc2cc(CC)nc3c(C)c(C)nn23)CC1 | 11.8
62 | COCCCC1(C(=O)O)CCCN(Cc2cc3c(cc2C)OCCO3)C1 (configuration not stated) | -2.3
63 | O=C(CCNc1ncc2c(n1)CCN2c1ccccc1)N1CCCC1 | 9.5

Row | SMILES | cytotoxicity at 10 µM [%]
64 | CN(Cc1ccc2nonc2c1)C(=O)CCc1cc2n(n1)CCCNC2 | -9.46
65 | CN1CC(c2ccccc2)CC2(CCN(CC(=O)N(C)C)CC2)C1 (configuration not stated) | -12.5
66 | CC(C)c1nc(C2CCCN2C(=O)c2cnns2)no1 (configuration not stated) | -6.8
67 | CC(C)n1ccc(CN2CCOC(CNc3cccnn3)C2)n1 (configuration not stated) | -16.6
68 | Cc1ccn2ncc(C(=O)N3CCCC(n4ccnc4C)C3)c2n1 (configuration not stated) | -13.6
69 | O=C(NCC1CCOC1)c1cc(-c2cccc(Cl)c2)on1 (configuration not stated) | -8.75
70 | O=C(CN1CCCS1(=O)=O)NCCOc1ccc2c(c1)CCC2 | -2.5
71 | Cn1cc([C@@H]2CN(S(=O)(=O)c3cccnc3)C[C@H]2N)c2ccncc21 | -0.57
72 | Cc1ccc(CN2Cc3c(C(=O)N4CCCC4)nn(C)c3C2)s1 | -0.704
73 | O=C1CC2(CCCCN2CC2CC2)CN1c1ccccc1 (configuration not stated) | 4.86
74 | Cc1ccc(C(=O)N2CCO[C@H]3[C@H](OCc4ccccn4)CC[C@@H]32)o1 | -148
75 | O=C(CC1CC1)N1CC[C@H]2OCC[C@@]2(COc2ncccc2F)C1 | -134
76 | Cc1ncsc1CN1C[C@@H](OCC(=O)N(C)C)[C@H]2OCCC[C@H]21 | -139
77 | Cc1cccc(CN2C[C@@H]3COC[C@]3(CNC(=O)c3ccno3)C2)n1 | 3.84
78 | O=C(NCc1cccs1)C1CNCC12CCOCC2 (configuration not stated) | -5.43
79 | CCOCC(=O)N1C[C@@H]2CC[C@H]1CN(C(=O)c1ccncc1)C2 | 0.0793
80 | O=C(c1cccnc1)N1C[C@H]2CC[C@@H](C1)N(Cc1ccc(F)cc1Cl)C2 | 1.17
81 | CCNc1nc2cn(-c3ccc(C)c(C)c3)c(=O)c-2c[nH]1 | 0.255
82 | CSc1ncccc1C(=O)N1C[C@@H]2CC[C@H]1CN(C(C)=O)C2 | 4.99
